# Screening results as filed in PubChem BioAssay.
# S1P4 ag – human S1P4 receptor agonism | O95977 | S1P4-expressing cell line, agonist reporter assay | activation, % at 4.98 µM | 220,000 compounds, 0.35% hits; in the data active = activation above about 11%
# NPY Y1 blocker – blocks the human neuropeptide Y Y1 receptor; HEK293-CNG Y1 cells, membrane potential fluorescence; NPY at EC95, then isoproterenol; inhibition, % at 3.6 µM; AID 1040; 200,000 compounds, 1% hits;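 active = inhibition above the campaign mean inhibition of all tested compounds plus 3 SD, cut at about 20% in these data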
#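 material = HEK293 cells with Y1 receptor plus CNG channel | also added = NPY 25 nM then isoproterenol 1 µM plus Ro 20-1724 25 µM | schedule = dye 3 h, compound 60 min room temperature, stimulation 45 min | measured by = membrane potential fluorescence | benchmarks = high control isoproterenol alone, low control NPY with isoproterenol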
# NPY-Y2 PAM-ag – human NPY-Y2 potentiation or agonism, primary screen; P49146; cells expressing NPY-Y2, potentiator/agonist read-out; activation, % at 3.6 µM; 220,000 compounds, 0.45% hits; in the data active = activation above about 27%;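 note: cells stimulated with NPY near EC25 plus isoproterenol at EC100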
# Target sequence (P49146 whole entry, looked up): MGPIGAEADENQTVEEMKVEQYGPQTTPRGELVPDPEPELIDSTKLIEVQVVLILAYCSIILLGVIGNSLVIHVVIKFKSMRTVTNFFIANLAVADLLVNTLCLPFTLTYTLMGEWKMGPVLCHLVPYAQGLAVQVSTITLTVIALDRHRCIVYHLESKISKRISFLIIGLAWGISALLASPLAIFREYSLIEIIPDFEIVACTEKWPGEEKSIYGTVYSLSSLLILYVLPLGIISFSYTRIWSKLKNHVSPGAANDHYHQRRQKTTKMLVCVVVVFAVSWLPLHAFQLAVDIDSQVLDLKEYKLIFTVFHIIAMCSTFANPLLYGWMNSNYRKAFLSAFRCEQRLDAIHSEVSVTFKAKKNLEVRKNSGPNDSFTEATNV
# S1P4 antagonist – human S1P4 receptor antagonism | O95977 | S1P4-expressing cells, antagonist mode, reporter read-out | inhibition, % at 4.98 µM | 220,000 compounds, 0.26% hits; in the data active = inhibition above about 29%
# NPY-Y2 antag – blocks the human neuropeptide Y Y2 receptor; P49146; NPY-Y2 expressing cells, antagonist mode; inhibition, % at 2.7 µM; 140,000 compounds, 0.99% hits; AID 793
# NPY-Y1 PAM-ag – human NPY-Y1 potentiation or agonism, primary screen; P25929; NPY-Y1 expressing cells, potentiator/agonist activation; activation, % at 3.6 µM; 220,000 compounds, 0.37% hits; in the data active = activation above about 33%, passing the limit was not always enough;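 note: cells stimulated with NPY at EC10 then isoproterenol at EC100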
# NPY-Y1 ant conf – human NPY-Y1 antagonism, confirmation. HEK293-CNG NPY-Y1, membrane potential fluorescence, cAMP; NPY challenge against isoproterenol-raised cAMP. shares compounds with NPY Y1 blocker. inhibition, % at 3.6 µM. 1,200 compounds, 21% hits; in the data active = inhibition above about 20%
# NPY-Y2 antag ct – antagonizes human NPY-Y2, counter-screen to NPY-Y1 antagonists | shares compounds with NPY Y1 blocker | HEK293 NPY-Y2 CNG membrane potential fluorescence, antagonism; cells given NPY, then isoproterenol | inhibition, % at 3.6 µM | 1,200 compounds, 28% hits
# NPY-Y1 pot conf – confirmation of human NPY-Y1 receptor potentiators or agonists | shares compounds with NPY-Y1 PAM-ag | cell-based NPY-Y1 potentiator/agonist assay | activation, % at 3.6 µM | 280 compounds, 20% hits; in the data active = activation above about 45%;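 note: cells challenged with NPY at its EC10 plus isoproterenol stimulus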
# NPY-Y2 counter – NPY-Y2 potentiation or agonism as NPY-Y1 counter-screen; AID 1649; shares compounds with NPY-Y1 PAM-ag; HEK293-CNG cells, membrane-potential fluorescence (FLIPR), 1536-well; activation, % at 3.6 µM; 280 compounds, 20% hits; in the data active = activation above about 33%
# NPY-Y1 agonist – counter-screen for NPY-Y1 potentiators: agonists of human NPY-Y1. shares compounds with NPY-Y1 PAM-ag. HEK293 Y1-CNGC, membrane potential fluorescence, agonist mode. activation, % at 3.6 µM. 280 compounds, 50% hits;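 active = percent activation above the mean of DMSO-only control wells plus 3 SD of those wells, cut at about 18% in these data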;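 note: cells challenged with isoproterenol plus Ro 20-1724 with no NPY in test wells; Y1 agonism lowers isoproterenol-driven cAMP and reduces probe fluorescence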
# NPY-Y2 agonist – counter-screen for NPY-Y1 potentiators or agonists: agonists of NPY-Y2. 280 compounds, 67% hits. activation, % at 3.6 µM. HEK293 Y2-CNGC, membrane potential fluorescence, agonist mode. shares compounds with NPY-Y1 PAM-ag. AID 1698;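 active = activation above the solvent-only control wells' mean plus 3 SD, cut at about 11% in these data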;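 note: agonism lowers cAMP so well fluorescence drops in active wells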
# CNGC counter – CNG channel inhibition, counter-screen for NPY-Y1 potentiators; shares compounds with NPY-Y1 PAM-ag; inhibition, % at 3.6 µM; 280 compounds, 42% hits; HEK293-CNG parental, isoproterenol cAMP, membrane potential fluorescence; AID 1704;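 active = inhibition above the mean of stimulated solvent-only control wells plus 3 SD, cut at about 22% in these data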
# NPY-Y2 pot conf – human NPY-Y2 potentiation or agonism, confirmation; shares compounds with NPY-Y2 PAM-ag; cell-based NPY-Y2 potentiator/agonist assay; activation, % at 3.6 µM; 450 compounds, 20% hits; in the data active = activation above about 33%
# NPY-Y1 counter – NPY-Y1 potentiation or agonism as NPY-Y2 counter-screen | shares compounds with NPY-Y2 PAM-ag | Y1 HEK293-CNG cells, membrane potential fluorescence | activation, % at 3.6 µM | 450 compounds, 20% hits; in the data active = activation above about 45%;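 note: cells stimulated with submaximal NPY then isoproterenol with phosphodiesterase inhibitor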
# NPY-Y1 agonist 2 – counter-screen for NPY-Y2 potentiators: agonists of human NPY-Y1; 450 compounds, 37% hits; shares compounds with NPY-Y2 PAM-ag; HEK293 Y1-CNGC, membrane potential fluorescence, agonism; activation, % at 3.6 µM;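 active = activation above the mean of DMSO-only control wells plus 3 SD, cut at about 18% in these data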;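 note: cells stimulated with 1 µM isoproterenol plus the PDE inhibitor Ro 20-1724; Y1 agonists lower the membrane potential dye signal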
# CNGC inhibitor – blocks CNG channel activity, counter-screen for NPY-Y2 potentiators. shares compounds with NPY-Y2 PAM-ag. HEK293-CNG parental, isoproterenol cAMP, membrane potential fluorescence. inhibition, % at 3.6 µM. 450 compounds, 32% hits;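 active = inhibition above the control-well mean plus 3 SD of those wells, cut at about 22% in these data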
# NPY-Y2 ag 2 – activates human NPY-Y2 receptor in potentiator counter-screen; activation, % at 3.6 µM; shares compounds with NPY-Y2 PAM-ag; AID 1710; HEK293 Y2/CNGC cells, membrane potential fluorescence, agonist mode; 450 compounds, 56% hits;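 active = activation above the mean of solvent-only control wells plus 3 SD, cut at about 10% in these data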;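 note: cells stimulated by isoproterenol with no NPY added so direct agonism is tested; agonism lowers probe fluorescence through less cAMP and CNG channel opening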
# S1P4 ag conf – confirmation of human S1P4 receptor agonists; shares compounds with S1P4 ag; S1P4 agonist cell-based reporter assay; activation, % at 4.98 µM; 740 compounds, 7% hits; AID 1523; in the data active = activation above about 12%
# S1P1 agonist – counter-screen for S1P4 agonists: agonists of human S1P1; shares compounds with S1P4 ag; S1P1 agonist cell-based assay, activation; activation, % at 4.98 µM; 740 compounds, 4% hits; in the data active = activation above about 21%
# Target sequence (P21453 whole entry, looked up): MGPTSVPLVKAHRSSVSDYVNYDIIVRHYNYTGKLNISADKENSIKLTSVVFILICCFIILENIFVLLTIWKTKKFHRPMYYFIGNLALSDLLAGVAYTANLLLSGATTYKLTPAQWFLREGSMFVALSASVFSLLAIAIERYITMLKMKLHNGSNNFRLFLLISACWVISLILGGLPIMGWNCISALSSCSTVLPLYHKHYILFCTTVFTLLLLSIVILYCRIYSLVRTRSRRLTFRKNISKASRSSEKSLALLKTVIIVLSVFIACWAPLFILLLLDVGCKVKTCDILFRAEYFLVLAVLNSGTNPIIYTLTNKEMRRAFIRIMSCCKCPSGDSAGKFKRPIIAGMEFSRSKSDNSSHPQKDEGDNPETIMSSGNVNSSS
# Numbers stand for hits; i = inactive; nt = not tested or not shown. The list is not random: actives were taken first. Their share in the collection is about 2.4%. Cut-off read from the data, not from the text of the source, unless noted: active = inhibition above about 17%; inactive = the rest.
SMILES,S1P4 ag,NPY Y1 blocker,NPY-Y2 PAM-ag,S1P4 antagonist,NPY-Y2 antag,NPY-Y1 PAM-ag,others
CCC(=NCC1CCCO1)c1c(O)n(-c2ccccc2C)c(=O)[nH]c1=O (stereo not drawn),93.3,nt,i,i,nt,i,S1P4 ag conf=i;S1P1 agonist=i
O=C(c1ccco1)c1cn(Cc2ccc(Cl)cc2)c2ccccc12,i,32.7,i,i,i,i,NPY-Y1 ant conf=20.4;NPY-Y2 antag ct=i
CCOC(=O)c1c(-n2c(C)cc(/C=C3\C(=O)NC(=O)N(C)C3=O)c2C)sc2c1CCCC2,12.9,i,i,i,i,i,S1P4 ag conf=24.3;S1P1 agonist=i
COc1ccc(N2C(=O)NC(=O)C(CCc3ccncc3)(CCc3ccncc3)C2=O)cc1,i,i,i,i,i,i,
O=C(N=Nc1c(O)[nH]c(=O)[nH]c1=O)C1COc2cc3ccccc3cc2O1 (stereo not drawn),i,25.3,i,i,nt,i,NPY-Y1 ant conf=i;NPY-Y2 antag ct=i
Cc1nn(Cc2ccccc2)c(Cl)c1C(=O)Nc1ccc(OC(F)(F)F)cc1,i,i,i,i,i,i,
CSc1ncc(/C=C2/C(=O)NC(=O)N(c3ccc(C(C)C)cc3)C2=O)cn1,i,i,i,i,i,i,
NC(=O)c1ccc(N=Nc2c(O)[nH]c(=O)[nH]c2=O)cc1,i,i,i,i,i,i,
C=CCNC(=S)Nc1ccc(OC(=O)Nc2ccc(Cl)c(Cl)c2)cc1,i,nt,83.5,i,nt,i,NPY-Y2 pot conf=i;NPY-Y1 counter=i;NPY-Y1 agonist 2=i;CNGC inhibitor=i;NPY-Y2 ag 2=i
Clc1ccccc1Nc1ncnc(-n2cccc2)n1,i,i,i,i,i,i,
Cc1ccc(-n2c(O)c(C=Nc3ccc(Br)cn3)c(=O)[nH]c2=O)cc1,i,i,i,i,nt,i,
CCNC(=O)[C@H]1O[C@@H](n2cnc3c(N)ncnc32)[C@H](O)[C@@H]1O,i,145.1,i,i,nt,i,NPY-Y1 ant conf=118.3;NPY-Y2 antag ct=104.9
O=C(Nc1ccncc1)c1cccn(Cc2ccccc2)c1=O,i,i,34.3,i,nt,i,NPY-Y2 pot conf=i;NPY-Y1 counter=i;NPY-Y1 agonist 2=i;CNGC inhibitor=i;NPY-Y2 ag 2=i
CCNC(=O)NC(=O)C(C)OC(=O)c1c(C)nn(Cc2ccccc2)c1Cl (stereo not drawn),30.9,i,i,i,i,i,S1P4 ag conf=52.7;S1P1 agonist=i
Cc1nn(Cc2ccccc2Cl)c(Cl)c1C(=O)OCC(=O)NCc1ccco1,i,i,i,i,i,i,
N#CC(C#N)=Cc1ccc(C=C(C#N)C#N)cc1,i,nt,i,i,nt,i,
CNCC(O)c1cccc(OC(=O)c2ccccc2C)c1 (stereo not drawn),i,22.4,i,i,i,i,NPY-Y1 ant conf=i;NPY-Y2 antag ct=i
CN(C)CCCN=Cc1c(O)n(CCc2ccccc2)c(=O)[nH]c1=O,i,i,i,i,i,i,
Cc1ccc2c(c1)C1CN(C)CCC1N2C(=O)c1cn(-c2ccccc2)nc1-c1ccccc1 (stereo not drawn),i,69.8,i,i,nt,i,NPY-Y1 ant conf=i;NPY-Y2 antag ct=24.9
CC[C@]12C=CCN3CCC4(c5cc(Br)c(OC)cc5N(C)C4[C@@](O)(C(=O)OC)[C@@H]1OC(C)=O)C32 (stereo partly drawn),i,i,i,i,nt,i,
N=C1c2ccccc2CN1NC(=O)c1ccc(Cl)cc1,i,i,i,i,i,i,
CCC(=NCc1ccc(F)cc1)c1c(O)n(C)c(=O)n(C)c1=O,i,i,i,i,i,37.3,NPY-Y1 pot conf=i;NPY-Y2 counter=i;NPY-Y1 agonist=i;NPY-Y2 agonist=i;CNGC counter=i
CN1CCN(c2cccc3c2C(=O)c2ccccc2C3=O)CC1,i,i,33.3,i,i,i,NPY-Y2 pot conf=i;NPY-Y1 counter=i;NPY-Y1 agonist 2=17.8;CNGC inhibitor=24.2;NPY-Y2 ag 2=32.7
c1ccc(-c2nc(N3CCOCC3)s[n+]2-c2ccccc2)cc1,i,i,i,i,i,i,
CCNC(=O)NC(=O)C(C)OC(=O)c1c(C)nn(Cc2ccccc2Cl)c1Cl (stereo not drawn),30.8,i,i,i,i,i,S1P4 ag conf=43.5;S1P1 agonist=i
CC1(C)CN=C(Nc2ccccc2C(F)(F)F)S1,i,i,i,i,i,i,
O=c1[nH]c(=O)n(CCc2ccccc2)c(O)c1C=NC1CC1,i,nt,73.2,i,nt,i,NPY-Y2 pot conf=i;NPY-Y1 counter=i;NPY-Y1 agonist 2=i;CNGC inhibitor=i;NPY-Y2 ag 2=i
CN1CCN(c2ccccc2N)CC1,i,i,i,i,i,i,
Cc1ccc2c(c1)C1CN(C)CCC1N2C(=O)c1cccnc1Cl (stereo not drawn),i,nt,i,i,nt,i,
